Assay results as given in ChEMBL document CHEMBL4406821, “Novel dual inhibitors targeting CDK4 and VEGFR2 synergistically suppressed cancer progression and angiogenesis” (Eur J Med Chem, 2019).
Active and inactive are the calls of the source. The calls are words filed in the database; no cut-off is given here.

Tests used:
[1] = biological target: Vascular endothelial growth factor receptor 2 (Homo sapiens, UniProt P35968); assay: Inhibition of recombinant human KDR (790 to end residues) at 1 uM using myelin basic protein as substrate incubated for 40 mins in presence of [gamma-33P]-ATP by scintillation counting method relative to control
[2] = biological target: Fibroblast growth factor receptor 1 (Homo sapiens) (UniProt P11362); assay: Inhibition of recombinant human FGFR1 (456 to 765 residues) at 1 uM using KKKSPGEYVNIEFG as substrate incubated for 40 mins in presence of [gamma-33P]-ATP by scintillation counting method relative to control
Outline: (§1)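 Tested at a single 1 uM in an outsourced commercial kinase-profiling panel, read as percent inhibition. Each value is the mean of two independent experiments.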

[3] = biological target: Protein-tyrosine kinase 6 (Homo sapiens) (UniProt Q13882); assay: Inhibition of recombinant full length human BRK at 1 uM using poly(Glu, Tyr) 4:1 as substrate incubated for 40 mins in presence of [gamma-33P]-ATP by scintillation counting method relative to control
Chain of Protein-tyrosine kinase 6 (Homo sapiens) (Q13882 whole entry, looked up): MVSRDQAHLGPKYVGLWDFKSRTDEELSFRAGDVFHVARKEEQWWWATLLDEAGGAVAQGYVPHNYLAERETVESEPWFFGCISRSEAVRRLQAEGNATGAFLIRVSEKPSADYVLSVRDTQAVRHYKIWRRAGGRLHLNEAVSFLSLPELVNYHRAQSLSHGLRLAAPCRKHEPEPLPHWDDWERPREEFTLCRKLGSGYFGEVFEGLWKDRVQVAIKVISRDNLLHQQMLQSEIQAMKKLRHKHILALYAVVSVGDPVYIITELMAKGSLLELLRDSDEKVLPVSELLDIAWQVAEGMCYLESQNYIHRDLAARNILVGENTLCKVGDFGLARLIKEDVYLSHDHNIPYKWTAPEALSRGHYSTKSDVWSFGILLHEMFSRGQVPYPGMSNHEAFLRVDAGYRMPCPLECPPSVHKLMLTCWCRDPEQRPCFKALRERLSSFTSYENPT
Outline: (§2)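 Kinase panel profiling at 1 μM performed by Eurofins KinaseProfiler; percent inhibition reported as mean of two independent experiments.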

[4] = biological target: Tyrosine-protein kinase FRK (Homo sapiens) (UniProt P42685); assay: Inhibition of recombinant human PTK5 (218 to end residues) at 1 uM using GGEEEEYFELVKKKK as substrate incubated for 40 mins in presence of [gamma-33P]-ATP by scintillation counting method relative to control
[5] = biological target: Protein kinase C theta type (Homo sapiens) (UniProt Q04759); assay: Inhibition of recombinant human full length PKCtheta at 1 uM using histone H1 as substrate incubated for 40 mins in presence of [gamma-33P]-ATP by scintillation counting method relative to control
Chain of Protein kinase C theta type (Homo sapiens) (Q04759 whole entry, looked up): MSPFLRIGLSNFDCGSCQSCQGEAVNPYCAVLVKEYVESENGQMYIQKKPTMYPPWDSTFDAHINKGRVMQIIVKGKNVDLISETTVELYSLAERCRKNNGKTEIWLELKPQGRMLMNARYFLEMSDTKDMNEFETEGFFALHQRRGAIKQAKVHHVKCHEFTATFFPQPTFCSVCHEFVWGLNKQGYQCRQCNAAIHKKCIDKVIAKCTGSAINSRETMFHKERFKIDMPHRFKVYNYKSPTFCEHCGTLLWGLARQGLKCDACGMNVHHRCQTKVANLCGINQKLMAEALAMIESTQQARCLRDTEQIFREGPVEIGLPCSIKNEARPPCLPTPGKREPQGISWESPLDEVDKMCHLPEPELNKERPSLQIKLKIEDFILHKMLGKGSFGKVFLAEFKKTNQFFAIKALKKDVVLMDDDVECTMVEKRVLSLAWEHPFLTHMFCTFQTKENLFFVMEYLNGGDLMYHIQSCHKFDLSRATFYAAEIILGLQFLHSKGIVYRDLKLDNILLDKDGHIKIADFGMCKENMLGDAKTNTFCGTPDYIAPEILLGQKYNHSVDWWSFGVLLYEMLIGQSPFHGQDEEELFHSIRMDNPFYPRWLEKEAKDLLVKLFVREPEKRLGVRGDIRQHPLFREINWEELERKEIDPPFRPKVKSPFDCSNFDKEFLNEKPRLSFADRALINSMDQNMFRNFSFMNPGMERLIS

[6] = Toxicity in BALB/c mouse assessed as effect on blood parameter by measuring hematocrit at 40 mg/kg, po administered once two days for 4 times by hematology analyzer; settings: in vivo
[7] = biological target: Protein kinase C zeta type (Homo sapiens) (UniProt Q05513); assay: Inhibition of recombinant human PKCzeta (2 to end residues) at 1 uM using ERMRPRKRQGSVRRRV as substrate incubated for 40 mins in presence of [gamma-33P]-ATP by scintillation counting method relative to control
Chain of Protein kinase C zeta type (Homo sapiens) (Q05513 whole entry): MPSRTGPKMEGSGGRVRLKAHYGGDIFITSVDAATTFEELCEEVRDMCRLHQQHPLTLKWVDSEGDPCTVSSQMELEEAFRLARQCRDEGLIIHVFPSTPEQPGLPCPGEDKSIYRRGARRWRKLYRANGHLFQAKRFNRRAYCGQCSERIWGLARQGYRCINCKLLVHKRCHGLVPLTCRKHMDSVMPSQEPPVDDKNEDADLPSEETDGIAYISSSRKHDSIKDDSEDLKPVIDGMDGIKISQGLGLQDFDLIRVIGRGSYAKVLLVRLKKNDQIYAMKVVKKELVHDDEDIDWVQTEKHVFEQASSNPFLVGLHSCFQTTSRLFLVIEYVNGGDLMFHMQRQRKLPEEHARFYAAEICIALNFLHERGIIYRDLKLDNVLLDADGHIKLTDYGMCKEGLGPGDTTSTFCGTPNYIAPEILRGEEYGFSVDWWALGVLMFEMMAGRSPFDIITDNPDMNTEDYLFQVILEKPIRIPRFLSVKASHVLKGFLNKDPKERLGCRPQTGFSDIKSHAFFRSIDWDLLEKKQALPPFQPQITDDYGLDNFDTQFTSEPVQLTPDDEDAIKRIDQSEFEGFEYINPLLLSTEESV

[8] = biological target: Serine/threonine-protein kinase PAK 6 (Homo sapiens) (UniProt Q9NQU5); assay: Inhibition of recombinant human PAK6 (382 to end residues) at 1 uM using RRRLSFAEPG as substrate incubated for 40 mins in presence of [gamma-33P]-ATP by scintillation counting method relative to control
Chain of Serine/threonine-protein kinase PAK 6 (Homo sapiens) (Q9NQU5 whole entry, looked up): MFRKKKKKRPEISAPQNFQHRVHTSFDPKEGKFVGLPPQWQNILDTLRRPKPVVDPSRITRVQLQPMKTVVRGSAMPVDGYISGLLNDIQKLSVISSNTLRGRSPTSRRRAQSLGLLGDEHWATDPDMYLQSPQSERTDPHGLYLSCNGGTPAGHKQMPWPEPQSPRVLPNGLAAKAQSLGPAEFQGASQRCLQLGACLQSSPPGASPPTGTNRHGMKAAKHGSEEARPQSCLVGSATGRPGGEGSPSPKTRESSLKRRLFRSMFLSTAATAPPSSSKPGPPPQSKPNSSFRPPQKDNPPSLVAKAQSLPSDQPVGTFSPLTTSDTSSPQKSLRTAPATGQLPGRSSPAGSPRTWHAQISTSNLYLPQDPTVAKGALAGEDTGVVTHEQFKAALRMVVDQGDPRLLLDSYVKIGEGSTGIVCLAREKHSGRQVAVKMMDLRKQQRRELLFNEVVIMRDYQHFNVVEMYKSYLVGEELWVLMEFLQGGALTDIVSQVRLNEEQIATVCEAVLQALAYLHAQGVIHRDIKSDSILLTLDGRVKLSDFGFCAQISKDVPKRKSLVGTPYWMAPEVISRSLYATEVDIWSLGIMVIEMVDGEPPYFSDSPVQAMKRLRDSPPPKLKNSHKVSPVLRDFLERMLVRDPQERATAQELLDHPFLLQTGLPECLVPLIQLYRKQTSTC

[9] = Toxicity in BALB/c mouse assessed as effect on blood parameter by measuring MCHC at 40 mg/kg, po administered once two days for 4 times by hematology analyzer; settings: in vivo
[10] = biological target: Ribosomal protein S6 kinase alpha-4 (Homo sapiens) (UniProt O75676); assay: Inhibition of recombinant human MSK2 (2 to end residues) at 1 uM using GRPRTSSFAEGKK as substrate incubated for 40 mins in presence of [gamma-33P]-ATP by scintillation counting method relative to control
Chain of Ribosomal protein S6 kinase alpha-4 (Homo sapiens) (O75676 whole entry, looked up): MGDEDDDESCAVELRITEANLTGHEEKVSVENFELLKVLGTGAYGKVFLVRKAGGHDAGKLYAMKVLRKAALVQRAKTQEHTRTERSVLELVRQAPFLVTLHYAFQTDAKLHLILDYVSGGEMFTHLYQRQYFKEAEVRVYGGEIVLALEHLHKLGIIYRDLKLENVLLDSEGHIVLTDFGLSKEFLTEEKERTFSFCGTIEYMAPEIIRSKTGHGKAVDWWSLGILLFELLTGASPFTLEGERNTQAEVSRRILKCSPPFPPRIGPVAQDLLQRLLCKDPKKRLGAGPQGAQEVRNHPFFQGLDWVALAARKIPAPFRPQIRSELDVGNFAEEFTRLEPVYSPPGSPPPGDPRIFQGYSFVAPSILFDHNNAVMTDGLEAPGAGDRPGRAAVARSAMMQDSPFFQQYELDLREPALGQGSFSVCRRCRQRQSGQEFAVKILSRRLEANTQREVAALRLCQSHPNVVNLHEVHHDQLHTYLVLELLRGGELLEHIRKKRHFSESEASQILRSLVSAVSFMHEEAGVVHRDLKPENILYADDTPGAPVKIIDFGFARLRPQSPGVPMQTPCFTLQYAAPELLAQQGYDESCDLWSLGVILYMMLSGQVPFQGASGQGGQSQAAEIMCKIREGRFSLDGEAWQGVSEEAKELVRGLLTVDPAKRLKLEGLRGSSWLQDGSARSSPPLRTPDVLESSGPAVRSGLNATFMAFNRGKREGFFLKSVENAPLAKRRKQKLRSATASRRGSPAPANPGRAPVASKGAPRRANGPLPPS

[11] = Toxicity in NOD/SCID BALB/c mouse xenografted with human SiHa cells assessed as effect on blood parameter by measuring PDW at 40 mg/kg, po administered once two days for 4 times by hematology analyzer; format: organism-based; settings: in vivo
[12] = Toxicity in NOD/SCID BALB/c mouse xenografted with human SiHa cells assessed as effect on blood parameter by measuring RDW at 40 mg/kg, po administered once two days for 4 times by hematology analyzer; format: organism-based; settings: in vivo
[13] = biological target: Beta-adrenergic receptor kinase 1 (Homo sapiens) (UniProt P25098); assay: Inhibition of recombinant human full length GRK2 at 1 uM using casein as substrate incubated for 40 mins in presence of [gamma-33P]-ATP by scintillation counting method relative to control; outline: as §1
[14] = system: MDA-MB-231; assay: Induction of apoptosis in human MDA-MB-231 cells assessed as decrease in Ki67 expression at 20 to 40 nM incubated for 48 hrs by Western blot analysis; format: functional, cell-based
Outline: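 Cells were treated for 48 h, washed three times with PBS, and lysed in RIPA buffer. Immunoblots used anti-Rb, anti-phospho-Rb, anti-Ki67 and anti-Bcl-2 (each 1:1000), with β-actin as loading control.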

[15] = Tmax in Sprague-Dawley rat at 10 mg/kg, po by HPLC-MS analysis; format: ADME, organism-based; settings: in vivo
[16] = system: MDA-MB-231; assay: Inhibition of colony formation in human MDA-MB-231 cells at 20 to 40 nM incubated for 5 days by crystal violet staining based light microscopy; format: functional, cell-based
Outline: (§3)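 4 × 10^3 cells per well were cultured with graded concentrations for 5 days. Cells were then fixed with 20% methanol, stained with 0.5% crystal violet and photographed by light microscopy.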

[17] = biological target: Macrophage-stimulating protein receptor (Homo sapiens) (UniProt Q04912); assay: Inhibition of recombinant human RON (983 to end residues) at 1 uM using GGMEDIYFEFMGGKKK as substrate incubated for 40 mins in presence of [gamma-33P]-ATP by scintillation counting method relative to control
Chain of Macrophage-stimulating protein receptor (Homo sapiens) (Q04912 25-304 limits assumed): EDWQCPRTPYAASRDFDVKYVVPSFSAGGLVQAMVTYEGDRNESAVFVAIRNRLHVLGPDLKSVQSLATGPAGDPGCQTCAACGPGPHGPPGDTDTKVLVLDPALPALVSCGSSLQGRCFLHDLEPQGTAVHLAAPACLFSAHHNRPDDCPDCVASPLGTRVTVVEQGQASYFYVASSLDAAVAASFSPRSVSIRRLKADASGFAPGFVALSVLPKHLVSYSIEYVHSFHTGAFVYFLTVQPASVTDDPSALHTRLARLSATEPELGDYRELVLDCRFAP
Chain of Macrophage-stimulating protein receptor (Homo sapiens) (Q04912 310-1400 limits assumed): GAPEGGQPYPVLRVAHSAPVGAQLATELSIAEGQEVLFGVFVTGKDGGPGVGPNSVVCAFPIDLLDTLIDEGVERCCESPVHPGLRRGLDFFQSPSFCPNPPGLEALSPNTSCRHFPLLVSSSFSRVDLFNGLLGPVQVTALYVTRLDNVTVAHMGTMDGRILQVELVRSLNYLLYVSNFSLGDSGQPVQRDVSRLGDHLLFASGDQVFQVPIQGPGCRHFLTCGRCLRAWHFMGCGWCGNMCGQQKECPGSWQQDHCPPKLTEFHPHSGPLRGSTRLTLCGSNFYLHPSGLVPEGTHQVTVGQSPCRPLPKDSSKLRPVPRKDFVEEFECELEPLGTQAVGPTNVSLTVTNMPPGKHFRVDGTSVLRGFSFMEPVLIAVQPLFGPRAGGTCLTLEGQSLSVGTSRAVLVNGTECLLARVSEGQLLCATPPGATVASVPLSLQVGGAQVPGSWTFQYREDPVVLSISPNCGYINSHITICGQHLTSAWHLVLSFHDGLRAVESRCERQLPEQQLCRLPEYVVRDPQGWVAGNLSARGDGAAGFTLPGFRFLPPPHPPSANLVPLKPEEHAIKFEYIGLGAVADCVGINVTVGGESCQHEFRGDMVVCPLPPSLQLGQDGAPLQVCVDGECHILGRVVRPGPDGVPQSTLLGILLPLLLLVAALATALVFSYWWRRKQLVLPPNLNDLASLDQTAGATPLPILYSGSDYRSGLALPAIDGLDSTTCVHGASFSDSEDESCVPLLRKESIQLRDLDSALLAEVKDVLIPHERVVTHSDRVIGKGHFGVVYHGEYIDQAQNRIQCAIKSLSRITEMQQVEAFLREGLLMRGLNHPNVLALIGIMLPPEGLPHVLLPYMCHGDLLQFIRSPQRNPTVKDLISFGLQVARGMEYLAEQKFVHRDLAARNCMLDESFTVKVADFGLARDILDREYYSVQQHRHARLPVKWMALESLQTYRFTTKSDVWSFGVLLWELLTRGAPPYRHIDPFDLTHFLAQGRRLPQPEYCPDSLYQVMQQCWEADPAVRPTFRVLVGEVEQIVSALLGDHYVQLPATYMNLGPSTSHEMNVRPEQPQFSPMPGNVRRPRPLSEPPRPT

[18] = biological target: Aurora kinase A (Homo sapiens) (UniProt O14965); assay: Inhibition of recombinant full length human Aurora A at 1 uM using LRRASLG as substrate incubated for 40 mins in presence of [gamma-33P]-ATP by scintillation counting method relative to control; outline: as §2
Chain of Aurora kinase A (Homo sapiens) (O14965 whole entry): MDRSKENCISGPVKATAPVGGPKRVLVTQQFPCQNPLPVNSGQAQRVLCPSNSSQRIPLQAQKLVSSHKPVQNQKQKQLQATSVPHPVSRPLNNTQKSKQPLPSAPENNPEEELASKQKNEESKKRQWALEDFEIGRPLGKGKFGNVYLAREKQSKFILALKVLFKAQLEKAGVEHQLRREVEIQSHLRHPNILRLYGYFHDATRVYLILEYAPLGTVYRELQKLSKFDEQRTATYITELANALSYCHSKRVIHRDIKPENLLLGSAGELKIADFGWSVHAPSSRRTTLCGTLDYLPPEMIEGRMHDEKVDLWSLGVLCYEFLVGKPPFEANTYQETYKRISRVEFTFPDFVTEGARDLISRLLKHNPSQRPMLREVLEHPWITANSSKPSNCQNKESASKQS

[19] = system: SiHa; assay: Antiangiogenic activity against human SiHa cells xenografted in NOD/SCID BALB/c mouse assessed as reduction in CD31 expression at 40 mg/kg, po measured after 21 days by hematoxylin and eosin staining based immunohistochemistry; format: functional, organism-based
Outline: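 Female NOD/SCID Balb/c mice, 6–8 weeks old, received 2×10^6 SiHa cells subcutaneously in the right flank. Once tumors reached 100 mm³, mice were randomized, 5 per group, and gavaged once daily for 21 days. Formalin-fixed, paraffin-embedded tumor sections were stained with Ki67 or CD31 antibody (1:100, 4 °C overnight), then biotin secondary and ABC-peroxidase/DAB, with hematoxylin counterstain.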

[20] = system: Mus musculus; assay: Antiangiogenic activity in Matrigel plug angiogenic BALB/c mouse assessed as reduction in blood vessel formation at 20 mg/kg, sc measured after 10 days by Matrigel plug assay; format: functional, organism-based
Outline: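 Balb/c mice, 5 weeks old, were injected subcutaneously with 750 µL of a 2:1 mix of growth factor-reduced Matrigel and compound (10 or 20 mg/kg) or vehicle. Plugs were harvested after 10 days and the subcutaneous vessels photographed.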

[21] = system: MDA-MB-231; assay: Inhibition of colony formation in human MDA-MB-231 cells at 40 nM incubated for 5 days by crystal violet staining based light microscopy; format: functional, cell-based; outline: as §3
[22] = system: HeLa; assay: Induction of apoptosis in human HeLa cells at 40 nM incubated for 48 hrs by annexin V FITC and propidium iodide staining based flow cytometry; format: functional, cell-based
Outline: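 Cells were treated for 48 h, stained with FITC Annexin V and PI, and analyzed by flow cytometry to count early and late apoptotic cells.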

[23] = system: SiHa; assay: Inhibition of colony formation in human SiHa cells at 80 nM incubated for 5 days by crystal violet staining based light microscopy; format: functional, cell-based; outline: as §3

Q: With `Cc1ccc(NC(=O)C2(C(=O)Nc3ccc(Nc4ncc(F)c(-c5cc(F)c6nc(C)n(C(C)C)c6c5)n4)cc3)CC2)cc1` as the compound, how does the inhibition [1] read?
A: 95%

Q: What about the inhibition [2] of the same compound?
A: 0%

Q: And the inhibition [3]?
A: 22%

Q: What about the inhibition [4] of the same compound?
A: 10%

Q: And the inhibition [5]?
A: 40%

Q: And the Activity [6]?
A: Non-Toxic

Q: What about the inhibition [7] of the same compound?
A: 4%

Q: What about the inhibition [8] of the same compound?
A: 12%

Q: What about the Activity [9] of the same compound?
A: Non-Toxic

Q: What about the inhibition [10] of the same compound?
A: 78%

Q: And the Activity [11]?
A: Non-Toxic

Q: And the Activity [12]?
A: Non-Toxic

Q: And the inhibition [13]?
A: 0%

Q: What about the Activity [14] of the same compound?
A: Active

Q: What about the Tmax [15] of the same compound?
A: 2 h

Q: What about the inhibition [16] of the same compound?
A: Active

Q: And the inhibition [17]?
A: 54%

Q: What about the inhibition [18] of the same compound?
A: 79%

Q: With `COc1cc2nccc(Oc3ccc(NC(=O)C4(C(=O)Nc5ccc(F)cc5)CC4)cc3)c2cc1OC` [CABOZANTINIB] as the compound, how does the inhibition [19] read?
A: Active

Q: What about the inhibition [20] of the same compound?
A: Active

Q: What about the inhibition [21] of the same compound?
A: Active

Q: What about the Activity [22] of the same compound?
A: Active

Q: And the inhibition [23]?
A: Active
